Only some compounds are listed: those with a hit (about 2.1% of all), similar ones and a draw of the others.
C2C12 statin: suppression of simvastatin myotoxicity; C2C12 myotubes + simvastatin, ATP luminescence, 48 h; scaled: DMSO 0, geranylgeraniol control 100; rescue of ATP level, % at 7.49 µM; 330,000 tested, 0.78% active;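 active = mean ATP rescue above about 67%, or every replicate alone reaching that limit, limit read from the data, passing the limit was not always enough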;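 note: myotubes were challenged with 10 µM simvastatin during compound exposure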
ASAP1 inh: inhibitors of human ASAP1 ArfGAP activity; ASAP1-stimulated ARF1 GTP hydrolysis, GDP FP detection; inhibition, % at 16.5 µM; 360,000 tested, 0.19% active; AID 624377; in the data active = inhibition above about 25%
Mot1-301 SUMO: inhibitors of SUMOylation pathway: yeast Mot1-301 growth rescue; S. cerevisiae Mot1-301 growth rescue, ATP luminescence, 38.5C; percent above DMSO median, 100 means doubled; growth rescue, % at 18.8 µM; 320,000 tested, 1% active;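 active = every valid replicate shows activation above 250% relative to neutral control wells; inactive = the rest, any valid replicate at or below 250%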
APOBEC3A inh: blocks human APOBEC3A ssDNA deamination; P31941; recombinant A3A, FAM/TAMRA ssDNA deamination fluorescence; inhibition, % at 20 µM; 330,000 tested, 0.41% active;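 active = at least 40% inhibition at 20 µM here, with at most 30% in a related deaminase screen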
A3G deaminase: APOBEC3G (human) deaminase inhibition | Q9HC16 | inhibition, % at 20 µM | AID 493012 | recombinant A3G, ssDNA deamination FAM/TAMRA fluorescence | 330,000 tested, 0.28% active;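 active = inhibition of at least 40% at 20 µM, with no more than 30% in the related APOBEC3A deaminase screen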
Target sequence (Q9HC16 whole entry, looked up): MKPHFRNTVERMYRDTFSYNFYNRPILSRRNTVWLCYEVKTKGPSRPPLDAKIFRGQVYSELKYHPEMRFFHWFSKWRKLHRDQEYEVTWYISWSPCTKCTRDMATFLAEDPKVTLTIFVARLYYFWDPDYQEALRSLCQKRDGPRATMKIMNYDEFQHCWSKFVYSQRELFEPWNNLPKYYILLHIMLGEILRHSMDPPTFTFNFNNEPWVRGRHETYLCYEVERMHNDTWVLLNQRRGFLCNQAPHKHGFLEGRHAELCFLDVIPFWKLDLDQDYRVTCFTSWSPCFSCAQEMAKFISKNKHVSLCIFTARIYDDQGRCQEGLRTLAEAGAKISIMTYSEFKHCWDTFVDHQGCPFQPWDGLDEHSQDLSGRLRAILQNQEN
ARFGAP1 inh: rat ARFGAP1 inhibition; Q62848; Arfgap1-stimulated ARF1 GTP hydrolysis, GDP FP detection; inhibition, % at 16.5 µM; 360,000 tested, 0.26% active; AID 651572;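 active = inhibition above a per-plate limit, mean inhibition of low control wells plus 3 SD, cut at about 25% in these data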
Target sequence (Q62848 1-136 limits assumed): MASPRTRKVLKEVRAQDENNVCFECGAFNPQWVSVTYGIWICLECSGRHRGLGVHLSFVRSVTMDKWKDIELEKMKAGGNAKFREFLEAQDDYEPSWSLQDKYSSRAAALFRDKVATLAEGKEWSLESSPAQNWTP
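Repeats: one replicate per compound; assay system: rat Arfgap1 catalytic domain, aa 1-136; times: enzyme reaction 120 min at 25 °C after 20 min preincubation; detection: FP of antibody-bound GDP Alexa 633 tracer, ex 620/em 688 nm; benchmarks: high control wells lacking Arfgap1, low control full reaction with DMSO; reagent: human ARF1(Δ1-17)-GTP substrate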
APOBEC3G confirm: confirmation of human APOBEC3G DNA deaminase inhibitors; 890 tested, 72% active; inhibition, % at 20 µM; recombinant A3G ssDNA deaminase, UDG/FAM-TAMRA fluorescence; shares compounds with A3G deaminase;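 active = inhibition reaching a set limit in any replicate at 20 µM, the limit being 80% of the first screen's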
UDG ctr A3G: counter-screen for APOBEC3G inhibitors: E. coli UDG. 710 tested, under 10 active. UDG counterscreen, FAM/TAMRA oligo fluorescence. inhibition, % at 20 µM. shares compounds with A3G deaminase;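 active = compounds giving 40% or more inhibition at 20 µM in any one of the three replicates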;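 note: inhibitors lower the FAM signal released by uracil excision and alkaline cleavage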
Target sequence (P12295 whole entry, looked up): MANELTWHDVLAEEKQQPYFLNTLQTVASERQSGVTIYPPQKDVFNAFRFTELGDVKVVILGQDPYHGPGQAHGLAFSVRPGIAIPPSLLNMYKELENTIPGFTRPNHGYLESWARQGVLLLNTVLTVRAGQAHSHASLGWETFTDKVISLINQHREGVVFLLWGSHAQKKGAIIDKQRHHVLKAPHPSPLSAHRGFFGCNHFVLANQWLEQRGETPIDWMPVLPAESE
Of the large screens only hits and unclear results are named; the others gave an inactive call (follow-up assays come after a bar, where shown); ! = repeats disagree.

C[C@@H]1CN([C@H](C)CO)C(=O)c2cccc(NC(=O)c3ccncc3)c2O[C@H]1CN(C)S(C)(=O)=O	none (no result: ASAP1 inh, Mot1-301 SUMO, APOBEC3A inh, A3G deaminase, ARFGAP1 inh)
N#Cc1c(N)sc(=S)c2c1CCCC2	A3G deaminase 47 (no result: Mot1-301 SUMO) | APOBEC3G confirm inactive
CCC1(C)Cc2c(C#N)c(N)sc(=S)c2CO1 (centres undefined)	none (no result: C2C12 statin)
Cc1ccc(N2NC(=O)/C(=C/c3ccc(-c4ccc(Cl)c(C(=O)O)c4)o3)C2=O)cc1	none
COC(=O)c1sc(=S)n(-c2cccc(Cl)c2)c1N	A3G deaminase 54 | APOBEC3G confirm 30 | UDG ctr A3G inactive
N#Cc1ccc2sn(-c3ccccc3)c(=O)c2c1	none (no result: Mot1-301 SUMO, APOBEC3A inh, A3G deaminase)
CCC(=O)N1[C@H](CN(C)C(C)=O)[C@@H](c2ccc(C3=CCCC3)cc2)[C@@H]1CO	none (no result: ASAP1 inh, Mot1-301 SUMO, APOBEC3A inh, A3G deaminase, ARFGAP1 inh)
COc1ccc(Cc2n[nH]c(=S)n2N)cc1OC	A3G deaminase 61 | APOBEC3G confirm 58 | UDG ctr A3G inactive
O=C(NN1C(=O)C2CC=C(Cl)CC2C1=O)c1ccncc1 (centres undefined)	A3G deaminase 40 | APOBEC3G confirm 41 | UDG ctr A3G inactive
Cn1ncc(C#N)c1/N=C/N1CCCCCC1	none
C[C@H](CO)N1C[C@H](C)[C@@H](CN(C)Cc2ccc(F)cc2)Oc2ncc(C#Cc3cccnc3)cc2C1=O	none (no result: ASAP1 inh, Mot1-301 SUMO, APOBEC3A inh, A3G deaminase, ARFGAP1 inh)
CO[C@@H]1CN(C)C(=O)c2ccc(NC(=O)c3ccccn3)cc2OC[C@@H](C)N(C(=O)Nc2ccccc2Cl)C[C@H]1C	none (no result: ASAP1 inh, Mot1-301 SUMO, APOBEC3A inh, A3G deaminase, ARFGAP1 inh)
CN(CC(=O)Nc1c(Cl)cccc1Cl)C(=O)CNC(=O)c1ccc2c(c1)OCO2	none
Cc1ccc(C)c(-n2sc3ccc(F)cc3c2=O)c1	A3G deaminase 56 | APOBEC3G confirm 61 | UDG ctr A3G inactive
O=C(CSc1cn[nH]n1)Nc1cccc(C(=O)O)c1	A3G deaminase 62 | APOBEC3G confirm 87 | UDG ctr A3G inactive
Nn1c(Cc2cccc3ccccc23)n[nH]c1=S	A3G deaminase 47 | APOBEC3G confirm 82 | UDG ctr A3G inactive
Cc1ccc(Cl)cc1N1CCN(C(=S)NCCc2ccccc2)CC1	none (no result: C2C12 statin)
O=C(/C=C/c1ccc(F)cc1)c1cc(Br)ccc1O	none (no result: C2C12 statin)
O=c1c2cc(F)ccc2sn1-c1ccc(F)cc1	A3G deaminase 72 (no result: ASAP1 inh, ARFGAP1 inh) | APOBEC3G confirm 78 | UDG ctr A3G inactive
O=C(NC1CCCCCCC1)c1ccccc1O	none
NS(=O)(=O)c1ccc(O)c(NC(=O)c2ccc([N+](=O)[O-])o2)c1	A3G deaminase 64 | APOBEC3G confirm 28 | UDG ctr A3G inactive
Cc1ccc(NC2Sc3ccccc3NC2=O)cc1 (centres undefined)	A3G deaminase 51 (no result: C2C12 statin) | APOBEC3G confirm inactive | UDG ctr A3G inactive
CC1(C)S[C@@H]2[C@H](NC(=O)[C@H](N)c3ccccc3)C(=O)N2[C@H]1C(=O)O	A3G deaminase 75! | APOBEC3G confirm 42 | UDG ctr A3G inactive
CC(C)NC(=O)Nc1ccc2c(c1)CC(=O)N([C@H](C)CO)C[C@H](C)[C@@H](CN(C)C(=O)Nc1ccc3c(c1)OCO3)O2	none (no result: ASAP1 inh, Mot1-301 SUMO, APOBEC3A inh, A3G deaminase, ARFGAP1 inh)
O=C1NC(Cc2c[nH]c3ccccc23)C(=O)N1CCOc1ccc(F)cc1 (centres undefined)	none (no result: C2C12 statin)
C[C@@H]1CN([C@@H](C)CO)C(=O)c2cc(NC(=O)Cc3cn(C)c4ccccc34)ccc2O[C@@H]1CN(C)C(=O)Nc1ccc(F)cc1	none (no result: ASAP1 inh, Mot1-301 SUMO, APOBEC3A inh, A3G deaminase, ARFGAP1 inh)
NC(=O)CN1CCOCCOCCN(CC(N)=O)CCOCCOCC1	none
C/C(=N\OC(=O)NC(C)C)c1sc(-c2ccccc2)nc1C	none (no result: C2C12 statin)
O=C(CC1Sc2ncnn2C1=O)Nc1ccc(Br)cc1 (centres undefined)	A3G deaminase 41 | APOBEC3G confirm 70 | UDG ctr A3G inactive
CC(=O)/C(=N/Nc1ccccc1C)N1CCOCC1	A3G deaminase 41 | APOBEC3G confirm 36 | UDG ctr A3G inactive
O=c1[nH]c(-c2ccncc2)nc2ccccc12	A3G deaminase 58 | APOBEC3G confirm 56 | UDG ctr A3G inactive
Cc1cc(=O)n2[nH]c(-c3ccsc3-n3c(C)ccc3C)cc2n1	A3G deaminase 43 (no result: C2C12 statin) | APOBEC3G confirm 44 | UDG ctr A3G inactive
Cn1cnc(S(=O)(=O)N2C[C@H](O)COC[C@@H]3O[C@H](CC(=O)N4CCN(c5ccccc5)CC4)CC[C@H]32)c1	none (no result: ASAP1 inh, Mot1-301 SUMO, APOBEC3A inh, A3G deaminase, ARFGAP1 inh)
COc1ccc(CCCc2nnc(SCC(=O)Nc3cc(C)ccc3C)o2)cc1	none
CCCCCc1ccc(-c2ccc(/C=C/C(=O)O)cc2)nc1	A3G deaminase 89 (no result: C2C12 statin) | APOBEC3G confirm inactive
Nn1c(Cc2ccccc2F)n[nH]c1=S	none (no result: C2C12 statin)
NC(=S)N=Nc1ccc(NN=C(N)N)cc1	A3G deaminase 45 | APOBEC3G confirm 46
Cc1cc(OCC(=O)N(C)c2ccccc2)cc2c1C(=O)CC(C)(C)O2	A3G deaminase 59 | APOBEC3G confirm inactive
O=C(NCc1cccs1)c1ccc(CS(=O)(=O)c2ccc(Cl)cc2)o1	none
Nn1c(Cc2ccc(Br)cc2)n[nH]c1=S	A3G deaminase 51 (no result: C2C12 statin) | APOBEC3G confirm 80 | UDG ctr A3G inactive
CCOC(=O)c1c(NC(=O)CCC(=O)O)sc2c1CCCCC2	A3G deaminase 40 (no result: C2C12 statin) | APOBEC3G confirm inactive
O=C(Nc1nc(-c2ccccn2)cs1)Nc1ccc(F)cc1F	A3G deaminase 60 | APOBEC3G confirm 68 | UDG ctr A3G inactive
CCC(=O)N(C)C[C@H]1Oc2cc(-c3cncnc3)ccc2S(=O)(=O)N([C@H](C)CO)C[C@@H]1C	none (no result: ASAP1 inh, Mot1-301 SUMO, APOBEC3A inh, A3G deaminase, ARFGAP1 inh)
S=c1[nH]nc(COc2ccccc2)n1/N=C/c1ccco1	A3G deaminase 59 (no result: C2C12 statin) | APOBEC3G confirm 71 | UDG ctr A3G inactive
CCOc1ccc2nc(NC(=S)N(C)C)sc2c1	A3G deaminase 47 (no result: C2C12 statin) | APOBEC3G confirm 55 | UDG ctr A3G inactive
CCCC(=O)Nc1ccc2c(c1)C(=O)N(C)[C@@H]1CC[C@@H](CC(=O)Nc3cn(C)nc3C)O[C@H]1CO2	none (no result: ASAP1 inh, Mot1-301 SUMO, APOBEC3A inh, A3G deaminase, ARFGAP1 inh)

Assay outcomes from PubChem BioAssay.
